HIV Rev-RRE inh: inhibitors of HIV-1 Rev-RRE RNA interaction. inhibition, % at 8 µM. P05866. actives 0.79% (n = 97,000). Rev peptide-RRE RNA binding, FRET;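 active = inhibition above the screen-wide mean plus 3 SD, cut at about 35% in these data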;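 note: 0% = median DMSO wells and 100% = median Neomycin B control wells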
Target sequence (P05866 whole entry, looked up): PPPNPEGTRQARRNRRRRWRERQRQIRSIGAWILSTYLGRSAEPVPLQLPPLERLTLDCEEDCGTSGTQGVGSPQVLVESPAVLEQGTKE
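Assay system: Rev peptide and RRE RNA, both fluorescently labelled; times: 5 min preincubation and 15 min binding, 25 °C; detection: FRET, ex 480 nm, em 540 and 671 nm; read-out basis: % inhibition from 671/540 nm acceptor-to-donor ratio, scaled between controls; benchmarks: DMSO low control, neomycin B high control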
ERa SRC1 inh: blocks coactivator binding to human estrogen receptor alpha; P03372; TR-FRET ER-alpha LBD / SRC-1 peptide, estradiol-bound; inhibition, % at 25.6 µM; actives 1.7% (n = 86,000); in the data active = inhibition above about 50%;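 note: 0% = receptor plus peptide control and 100% = peptide only without receptor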
sEH inhibitor: blocks human soluble epoxide hydrolase activity | recombinant human sEH enzymatic activity assay | inhibition, % at 2 µM | P34913 | actives 0.34% (n = 91,000); in the data active = inhibition above about 80%
Target sequence (P34913 whole entry, looked up): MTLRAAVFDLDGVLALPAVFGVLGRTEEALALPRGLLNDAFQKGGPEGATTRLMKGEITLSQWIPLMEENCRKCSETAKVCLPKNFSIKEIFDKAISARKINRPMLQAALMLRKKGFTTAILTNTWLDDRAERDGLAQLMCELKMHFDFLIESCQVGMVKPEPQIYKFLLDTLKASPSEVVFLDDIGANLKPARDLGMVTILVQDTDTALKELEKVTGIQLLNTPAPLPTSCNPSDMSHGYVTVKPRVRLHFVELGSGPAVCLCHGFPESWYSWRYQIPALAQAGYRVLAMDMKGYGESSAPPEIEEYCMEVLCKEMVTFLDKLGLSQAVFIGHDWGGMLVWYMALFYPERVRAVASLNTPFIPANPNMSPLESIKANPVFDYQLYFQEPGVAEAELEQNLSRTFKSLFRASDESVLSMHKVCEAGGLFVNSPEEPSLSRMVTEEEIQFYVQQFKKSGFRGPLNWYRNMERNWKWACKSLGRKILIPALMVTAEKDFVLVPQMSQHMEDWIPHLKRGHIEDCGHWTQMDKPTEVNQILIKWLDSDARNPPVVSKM
ERb coact inh: blocks coactivator binding to human estrogen receptor beta; Q92731; TR-FRET ER-beta LBD / SRC1-Cy5 peptide binding; receptor agonist-loaded with 1 µM estradiol; inhibition, % at 25.6 µM; actives 1.3% (n = 86,000); AID 633;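 active = compounds whose percent inhibition of the receptor-coactivator binding signal exceeds about 50% in the single-dose screen, limit read from the data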;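 note: 0% = receptor plus peptide wells without compound and 100% = peptide-only wells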
sEH act: soluble epoxide hydrolase (human) activation. P34913. purified human sEH enzymatic activity, activator screen. activation, % at 2 µM. actives 0.04% (n = 91,000); in the data active = activation above about 37%
ERa coact pot: ER-alpha (human) coactivator binding potentiation. P03372. TR-FRET ERalpha-LBD/SRC-Cy5 coactivator binding, 2 h; 100 = basal binding, no effect. coactivator binding (% of control), % at 25.6 µM. actives 1.3% (n = 86,000). AID 639; in the data active = activity above about 200%;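 note: binding measured in presence of low estradiol as agonist stimulus; 0% = peptide alone without receptor and 100% = receptor with peptide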
An asterisk follows results filed as active; nt = not tested or not shown; [ ] = another dose, or the depositor's remark. Shown are actives, neighbours in structure and some others; about 3.5% of the full set was active somewhere.

SMILES | HIV Rev-RRE inh | ERa SRC1 inh | sEH inhibitor | ERb coact inh | sEH act | ERa coact pot
O=C(Cn1nc(Cc2cccnc2)c2ccccc2c1=O)N1CCN(C(=O)c2ccco2)CC1 | 5 | 1 | nt | -1 | nt | 100
N#Cc1cccc(NC(=O)CSc2ccccc2)c1 | 3 | -3 | 6 | -5 | -6 | 83
COC(=O)COc1ccc(S(=O)(=O)Nc2ccc3c(c2)OCO3)cc1Cl | 2 | 6 | -3 | 8 | 8 | 101
O=C(Nc1ccc(N2CCOCC2)cc1)Nc1ccc(Cl)c(Cl)c1 | 2 | 10 | 82* | 19 | -82 | 83
CCOc1ccc(C(=O)CCN2CCCCC2)cc1 | nt | -2 | nt | 59* | nt | 92
CC(C)(C)n1nnnc1C(c1ccc(C(F)(F)F)cc1)N(Cc1ccc(F)cc1)Cc1ccco1 (configuration not stated) | 2 | 1 | 5 | -6 | 0 | 94
CCCCSc1cnn(-c2ccccc2)c(=O)c1SCCCC | 10 | 13 | -2 | 26 | 3 | 202*
N#CC1=C(SCC(=O)Nc2cccc3cccnc23)NC(=O)C(C#N)C12CCCCC2 (configuration not stated) | 9 | 66*[fluorescence artefact?] | 2 | 51* | -6 | 51
CC(=O)C1=C(O)C(=O)N(Cc2ccco2)C1c1ccccc1 (configuration not stated) | nt | 4 | nt | 0 | nt | 99
CC(C)CCSc1nc(N)c(C#N)cc1C#N | 12 | 40 | 16 | 25 | -19 | 391*[fluorescence artefact?]
Cc1nc(NCc2ccco2)c2c(C)c(C)sc2n1 | 4 | 2 | -3 | -4 | 5 | 111
CC1(C)CC(=O)C(C=NCCc2ccc(S(N)(=O)=O)cc2)=C(O)C1 | -1 | -3 | -19 | 9 | 16 | 109
CC(=O)C1=C(C)N=c2s/c(=C/c3ccc4c(c3)OCO4)c(=O)n2C1c1ccc(N(C)C)cc1 (configuration not stated) | nt | 3 | nt | 3 | nt | 115
Cc1ccc(NC(=O)CCSc2nnc3ccccn23)cc1 | 3 | -2 | -7 | -3 | 11 | 108
O=C(Nc1cccnc1)C1CCN(S(=O)(=O)c2cccc3nonc23)CC1 | 10 | -21 | 5 | -1 | -7 | 114
Cc1cc(C(=O)CSc2nnc(-c3ccccc3)n2C)c(C)n1C | 1 | 4 | -8 | 6 | 9 | 115
CNc1ccc(Br)cc(C(=O)/C=C/c2cc(OC)ccc2OC)c1=O | 55* | 71*[fluorescence artefact?] | -4 | 65*[fluorescence artefact?] | 5 | 56
Cc1c(NC(=O)C(C)Sc2nnc(-c3ccccc3)o2)c(=O)n(-c2ccccc2)n1C (configuration not stated) | 8 | -6 | -18 | -3 | 17 | 110
COC(=O)C1C(=O)C2=C(CC1C)NC(C)=C(C(=O)OC1CCCCC1)C2c1ccc(N(C)C)cc1 (configuration not stated) | 7 | 21 | 2 | 12 | -2 | 223*
O=c1[nH]c2cc3c(cc2cc1C(c1nnnn1Cc1ccccc1)N1CCCCCC1)OCCO3 (configuration not stated) | 41* | 31 | 3 | 44 | -5 | 246*[fluorescence artefact?]
CN(C)c1ccc(NC(=O)CN2CCN(CC(=O)Nc3ccc(F)cc3)CC2)cc1 | nt | 16 | nt | 54*[fluorescence artefact?] | nt | 64
CN=C1c2ccccc2CN1c1cccc(C(=O)OC)c1 | nt | 2 | nt | 6 | nt | 94
COc1cc(-c2nc(-c3ccccc3)c(-c3cccs3)[nH]2)cc(OC)c1OC | 0 | 18 | 0 | -5 | 0 | 252*
CCOC(=O)C1=C(O)/C(=C\c2ccc(OC)c(OC)c2)N=C1C | 4 | -10 | 3 | -14 | -4 | 118
O=C1c2cccc3c(N4CCCCC4)ccc(c23)C(=O)N1c1ccccn1 | 126*[fluorescence artefact?] | nt | 0 | nt | 0 | nt
SMILES | HIV Rev-RRE inh | ERa SRC1 inh | sEH inhibitor | ERb coact inh | sEH act | ERa coact pot
O=C/C(=C\Nc1ccccn1)c1nc2ccccc2o1 | 8 | 14 | -6 | 9 | 6 | 115
CCCCCCNC(=O)c1c(N)n(/N=C/c2ccco2)c2nc3ccccc3nc12 | 2 | nt | -3 | nt | 1 | nt
Nc1nnc(CCC2CCCCC2)s1 | 10 | -21 | -4 | -10 | 8 | 109
CCN(CC)c1ccc(N=Cc2ccc(N(CC)CC)cc2O)cc1 | 96*[fluorescence artefact?] | -3 | 13 | -16 | -11 | 97
O=C(NC1CCN(C(=O)NC2CCCCC2)CC1)c1ccco1 | 5 | -14 | 1 | -21 | 0 | 112
CCOC(=O)c1cc(=O)n2[nH]c(-c3ccc(C)cc3)cc2n1 | 5 | 7 | -4 | 5 | 4 | 98
COc1ccc2nc3sc(C(=O)NCc4cccs4)c(N)c3cc2c1 | 40* | 54*[fluorescence artefact?] | 12 | 19 | -11 | 90
CC(=Nc1ccc(O)cc1)c1sc2ccccc2c1O | 42* | 2 | 10 | 5 | -10 | 103
CC(Cc1cccs1)NC(=O)Nc1cccc(Cl)c1 (configuration not stated) | 1 | 11 | 84* | -11 | -85 | 107
Cc1onc(-c2ccccc2)c1C(=O)Nc1nc(-c2ccccc2)cs1 | 13 | nt | -4 | nt | 2 | nt
Cc1ccc(NS(=O)(=O)c2cccc(C(=O)OCC(=O)NCc3ccco3)c2)cc1 | nt | 53* | nt | 45 | nt | 92
c1coc(-c2nc3ccccc3nc2-c2ccco2)c1 | nt | 84*[fluorescence artefact?] | nt | 93*[fluorescence artefact?] | nt | 28
O=C(c1ccco1)[C@@H]1[C@@H]2C(=O)N(c3ccc(Br)cc3)C(=O)[C@@H]2C2c3ccccc3C=CN21 (some centres not stated) | 41* | 36 | -1 | 39 | 0 | 107
CC1Cc2nc(SCC(=O)Nc3ccc4c(c3)OCO4)n(CCc3ccccc3)c(=O)c2S1 (configuration not stated) | nt | 1 | nt | 12 | nt | 104
CCn1c(C)c(C(C)=O)c(N2CCN(c3ccccn3)CC2)nc1=S | 0 | -20 | 18 | -17 | -13 | 126
O=C(NCCSCc1ccco1)Nc1cccc(Cl)c1 | 2 | 17 | 80* | 11 | -80 | 85
O=C(COC(=O)c1cncc(Br)c1)NCc1ccco1 | -4 | 60*[fluorescence artefact?] | 22 | 50*[fluorescence artefact?] | -22 | 110
Cc1cc(Br)c2[nH]c3c(c2c1)CCCC3=O | 12 | 15 | 0 | 3 | -1 | 81
O=C(c1ccc(CS(=O)(=O)c2c(Cl)cccc2Cl)o1)N1CCCC1 | 3 | 4 | 6 | -3 | -4 | 118
COC(=O)c1ccc(Cl)c(NC(=O)CN2CCC(C)CC2)c1 | -2 | 4 | -5 | -1 | 4 | 109
COc1cc(C2C3CN(C)CC=C3C(C#N)=C(N)C2(C#N)C#N)ccc1OC(C)C (configuration not stated) | nt | -11 | nt | 5 | nt | 130
COc1ccc2c(c1)c(=O)oc1cc(OCC(=O)N3CCC(C)CC3)ccc12 | -8 | 59* | -4 | 60* | 8 | 133
Cc1onc(-c2ccccc2)c1C(=O)Nc1cccc2nsnc12 | -3 | 36 | 9 | 22 | -6 | 266*
COc1cc(C(=O)N2CCCN(c3nc4cc(C)ccc4cc3C#N)CC2)cc(OC)c1OC | nt | 6 | nt | 5 | nt | 80

High-throughput results (PubChem)
